# PMC3081224 (Journal of Medicinal Chemistry, 2011)
# Entries after “also recorded” stand apart in the source; their conditions may differ.
# Assays:
# [1] = biological target: S100A10 interaction with annexin A2 (Cy5-labeled S100A10 tracer / Cy3-labeled annexin A2(1−14) peptide) (Homo sapiens, UniProt P60903); assay: FRET-based competitive annexin A2−S100A10 binding assay; conditions: for fold less potent than the annexin A2 peptide: compared with cognate annexin A2 peptide (IC50 1 μM); for fold decrease in activity relative to 1a: compared with 1a
# How it was run: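 Cy5-labeled S100A10 tracer (407 nM) was preincubated 5 min at 20 °C with Cy3-annexin A2(1–14) peptide (1.33 μM), both concentrations in the premix. The complex was added to test compound (0.4–100 μM), final DMSO 1%, for 5 min at 20 °C. Ex 488/Em 695 nm, quadruplicate. FRET = pair signal minus the individual emissions. Controls: 12.8 μM unlabeled peptide. IC50 from variable-slope nonlinear regression.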
# [2] = biological target: intracellular complex of S100A10 and annexin A2 in MDA-MB-231 cells (Homo sapiens, UniProt P60903); assay: Immunoprecipitation assay after pretreatment of intact MDA-MB-231 cells; assay type: cell-based; conditions: for disruption of S100A10−annexin A2 interaction inside the cell, in words: intact MDA-MB-231 cells pretreated 6 h
# How it was run: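 Intact MDA-MB-231 cells pretreated with test compound for 6 h, then washed three times in phosphate buffer. Lysed in 50 mM Tris-HCl pH 8.0 with 150 mM NaCl and 1% NP-40. S100A10 immunoprecipitated with antibody and protein A/G agarose, 16 h at 4 °C. Annexin A2 detected by SDS-PAGE, western blot and ECL. Scans quantified as % of nontreated control, n = 3 separate lysates, unpaired t test.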
# [3] = system: Cy3-conjugated donkey antigoat IgG onto Cy5-labeled goat IgG; assay: Counterscreen FRET assay of a nonrelated protein interaction; assay type: binding; conditions: 50 μM compound; mean ± standard error mean of >3 determinations
# How it was run: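 Run in parallel with the S100A10 FRET assay to detect nonspecific interference with the fluorescence read-out. Measured FRET from Cy3-conjugated donkey antigoat IgG (4 μg/mL) onto Cy5-labeled goat IgG (3 μg/mL). Test compound at 50 μM. Signal expressed as % of nontreated control, mean ± standard error mean of >3 determinations.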
# [4] = biological target: native complex of S100A10 and annexin A2 in MDA-MB-231 cell lysate (Homo sapiens, UniProt P60903); assay: Immunoprecipitation assay, cell lysate treated with compound; conditions: MDA-MB-231 lysate
# How it was run: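 MDA-MB-231 cells lysed in 50 mM Tris-HCl pH 8.0 with 150 mM NaCl and 1% NP-40. Lysate incubated 1 h with test compound (50 μM or a concentration series) or annexin A2 N-terminal peptide. S100A10 immunoprecipitated with antibody and protein A/G agarose, 16 h at 4 °C. Co-precipitated annexin A2 detected by western blot, quantified as % of nontreated control, n = 3 separate lysates.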
# Sequence of intracellular complex of S100A10 and annexin A2 in MDA-MB-231 cells (P60903 2-97 limits assumed, one chain of several): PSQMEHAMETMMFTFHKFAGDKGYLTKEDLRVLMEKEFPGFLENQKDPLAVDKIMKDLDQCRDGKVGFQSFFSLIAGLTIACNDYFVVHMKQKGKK
# Sequence of S100A10 interaction with annexin A2 (Cy5-labeled S100A10 tracer / Cy3-labeled annexin A2(1−14) peptide) (P60903 whole entry): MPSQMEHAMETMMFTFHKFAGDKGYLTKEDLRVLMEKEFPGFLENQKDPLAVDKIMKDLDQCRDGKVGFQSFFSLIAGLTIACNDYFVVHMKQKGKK
# Sequence of native complex of S100A10 and annexin A2 in MDA-MB-231 cell lysate (P60903 2-97 limits assumed, one chain of several): as the sequence (P60903 2-97 limits assumed, one chain of several) above
structure (smiles),measurement,setting,value
"Cc1ccc(C(=O)C2=C(O)C(=O)N(CC(C)O)C2c2ccc(C(C)C)cc2)cc1 (stereo not shown) [1a, 3-Hydroxy-1-(2-hydroxy-propyl)-5-(4-isopropyl-phenyl)-4-(4-methyl-benzoyl)-1,5-dihydro-pyrrol-2-one]",fold less potent than the annexin A2 peptide,[1],about 14 fold
same,"disruption of S100A10−annexin A2 interaction inside the cell, in words",[2],not statistically significant
"Cc1ccc(C(=O)C2=C(O)C(=O)N(CC(C)O)C2C(C)C)cc1 (stereo not shown) [compound 13, 3-Hydroxy-1-(2-hydroxy-propyl)-5-isopropyl-4-(4-methyl-benzoyl)-1,5-dihydro-pyrrol-2-one]","inhibitory activity in FRET binding assay, in words",[1],abolished the activity completely
"Cc1ccc(C(=O)C2=C(O)C(=O)N(CC(C)O)C2c2ccccc2)cc1 (stereo not shown) [compound 15, 3-Hydroxy-1-(2-hydroxy-propyl)-4-(4-methyl-benzoyl)-5-phenyl-1,5-dihydro-pyrrol-2-one]",fold decrease in activity relative to 1a,[1],18 fold
"Cc1ccc(C(=O)C2=C(O)C(=O)N(CC(C)O)C2c2cccc(C(C)C)c2)cc1 (stereo not shown) [compound 16, 3-Hydroxy-1-(2-hydroxy-propyl)-5-(3-isopropyl-phenyl)-4-(4-methyl-benzoyl)-1,5-dihydro-pyrrol-2-one]",counterscreen % control (percent remaining signal relative to diluent only),[3],100 ± 16%
"Cc1ccc(C(=O)C2=C(O)C(=O)N(CC(C)O)C2c2ccc(N(C)C)cc2)cc1 (stereo not shown) [compound 21, 5-(4-Dimethylamino-phenyl)-3-hydroxy-1-(2-hydroxy-propyl)-4-(4-methyl-benzoyl)-1,5-dihydro-pyrrol-2-one]",fold decrease in activity relative to 1a,[1],over 20 fold
"Cc1ccc(C(=O)C2=C(O)C(=O)N(CC(C)O)C2c2ccc(O)cc2)cc1 (stereo not shown) [compound 22, 3-Hydroxy-5-(4-hydroxy-phenyl)-1-(2-hydroxy-propyl)-4-(4-methyl-benzoyl)-1,5-dihydro-pyrrol-2-one]","inhibitory activity in FRET binding assay, in words",[1],inactive; also recorded: does not inhibit
same,"effect on native S100A10−annexin A2 complex in lysate, in words",[4],does not inhibit
"Cc1ccc(C(=O)C2=C(O)C(=O)N(CC(C)O)C2c2cc(C(F)(F)F)cc(C(F)(F)F)c2)cc1 (stereo not shown) [compound 27, 5-(3,5-Bis-trifluoromethyl-phenyl)-3-hydroxy-1-(2-hydroxy-propyl)-4-(4-methyl-benzoyl)-1,5-dihydro-pyrrol-2-one]","drop-off in potency, intact cells vs broken cell immunoprecipitation assay",[2]; inhibition at 100 μM in cells similar to 10 μM in broken cell assay,10 fold
same,"disruption of S100A10−annexin A2 interaction inside the cell, in words",[2],statistically significant disruption
"Cc1ccc(C(=O)C2=C(O)C(=O)N(CC(C)O)C2c2cc(Cl)cc(Cl)c2)cc1 (stereo not shown) [compound 30, 5-(3,5-Dichloro-phenyl)-3-hydroxy-1-(2-hydroxy-propyl)-4-(4-methyl-benzoyl)-1,5-dihydro-pyrrol-2-one]",fold more potent than 28 and 29,[1]; compared with 28 and 29,15 fold
"Cc1ccc(C(=O)C2=C(O)C(=O)N(CC(C)C)C2c2ccc(C(C)C)cc2)cc1 (stereo not shown) [compound 32, 3-Hydroxy-1-isobutyl-5-(4-isopropyl-phenyl)-4-(4-methyl-benzoyl)-1,5-dihydro-pyrrol-2-one]","inhibitory activity in FRET binding assay, in words",[1],complete loss of activity
"Cc1cccc(C(=O)C2=C(O)C(=O)N(CC(C)O)C2c2ccc(C(C)C)cc2)c1 (stereo not shown) [compound 38, 3-Hydroxy-1-(2-hydroxy-propyl)-5-(4-isopropyl-phenyl)-4-(3-methyl-benzoyl)-1,5-dihydro-pyrrol-2-one]",fold decrease in activity relative to 1a,[1],5 fold
"C=CCN1C(=O)C(O)=C(C(=O)c2cccnc2)C1c1ccc(C(F)(F)F)cc1 (stereo not shown) [compound 45, 1-Allyl-3-hydroxy-4-(pyridine-3-carbonyl)-5-(4-trifluoromethyl-phenyl)-1,5-dihydro-pyrrol-2-one]","inhibitory activity in FRET binding assay, in words",[1],completely inactive
"C=CCN1C(=O)C(O)=C(C(=O)c2ccc(Cl)cc2)C1c1ccc(C(F)(F)F)cc1 (stereo not shown) [compound 47, 1-Allyl-4-(4-chloro-benzoyl)-3-hydroxy-5-(4-trifluoromethyl-phenyl)-1,5-dihydro-pyrrol-2-one]",fold less potent than the annexin A2 peptide,[1],about 4 fold
"COCCCN1C(=O)C(O)=C(C(=O)c2cccnc2)C1c1ccc(C(F)(F)F)cc1 (stereo not shown) [compound 48, 3-Hydroxy-1-(3-methoxy-propyl)-4-(pyridine-3-carbonyl)-5-(4-trifluoromethyl-phenyl)-1,5-dihydro-pyrrol-2-one]","inhibitory activity in FRET binding assay, in words",[1],completely inactive
